This is a sample that favours compounds with a hit; in the whole collection about 2.8% have one here.
Rad51 HR inh: blocks human Rad51 in homologous recombination; hRad51 DNA strand exchange, fluorescence dequenching; inhibition, % at 10 µM; AID 1385; 200,000 compounds, 0.085% hits;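 active = inhibition above 40% at the single screening dose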;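 note: 0% = DMSO control wells and 100% = blanks with heterologous ssDNA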
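Test system: preformed human Rad51 ssDNA filaments; also added: Donor/quencher-labelled 47-bp dsDNA substrate; doses: 10 µM final, single point; times: 37 °C 15-min filament assembly, 30-min compound preincubation, 15-min exchange; detection: FRET fluorescence dequenching, excitation 485 nm, emission 520 nm; read-out basis: Fluorescence-based percent inhibition, control- and blank-normalised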
NPY1 pot ag: human NPY-Y1 potentiation or agonism, primary screen; NPY-Y1 expressing cells, potentiator/agonist activation; 220,000 compounds, 0.37% hits; P25929; activation, % at 3.6 µM; in the data active = activation above about 33%, passing the limit was not always enough;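 note: cells stimulated with NPY at EC10 then isoproterenol at EC100; 0% = low agonist plus stimulus and 100% = saturating agonist plus stimulus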
Target sequence (P25929 whole entry, looked up): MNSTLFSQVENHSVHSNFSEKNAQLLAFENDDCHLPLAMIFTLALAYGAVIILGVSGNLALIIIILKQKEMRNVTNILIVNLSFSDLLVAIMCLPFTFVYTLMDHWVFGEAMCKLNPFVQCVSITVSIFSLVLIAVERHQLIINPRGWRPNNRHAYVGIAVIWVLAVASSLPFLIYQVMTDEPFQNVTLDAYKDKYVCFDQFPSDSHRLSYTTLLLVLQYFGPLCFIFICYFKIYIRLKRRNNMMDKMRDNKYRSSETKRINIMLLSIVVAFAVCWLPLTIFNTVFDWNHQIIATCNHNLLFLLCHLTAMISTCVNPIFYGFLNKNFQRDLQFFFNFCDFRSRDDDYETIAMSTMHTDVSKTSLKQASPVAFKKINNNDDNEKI
NPY-Y1 antag: NPY-Y1 (human) receptor antagonism; HEK293-CNG Y1 cells, membrane potential fluorescence; NPY at EC95, then isoproterenol; inhibition, % at 3.6 µM; 200,000 compounds, 1% hits;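 active = inhibition above the campaign mean inhibition of all tested compounds plus 3 SD, cut at about 20% in these data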;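 note: 0% = DMSO wells given NPY plus isoproterenol and 100% = isoproterenol alone without NPY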
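Assay system: HEK293 Y1/CNG channel cell line; Doses: single compound dose of 3.6 µM, 0.4% DMSO; Timing: dye 3 h, compound 60 min room temperature, stimulation 45 min; Technique: Membrane-potential fluorescent dye readout; Measure: % inhibition of NPY effect.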
NPY-Y2 PAM-ag: human NPY-Y2 potentiation or agonism, primary screen. cells expressing NPY-Y2, potentiator/agonist read-out. activation, % at 3.6 µM. 220,000 compounds, 0.45% hits. P49146. AID 1359; in the data active = activation above about 27%;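 note: cells stimulated with NPY near EC25 plus isoproterenol at EC100; 0% = vehicle plus submaximal agonist and 100% = vehicle plus saturating agonist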
Measles CPE: protection of cells from measles virus; Measles virus-infected cells, CPE protection, absorbance; protection (pct of control), % at 4 µM; 140,000 compounds, 1.5% hits; AID 841; in the data active = protection mostly above about 24%, no sharp cut-off; inactive = mostly below about 26%
NPY-Y2 antag: NPY-Y2 (human) receptor antagonism; P49146; NPY-Y2 expressing cells, antagonist mode; inhibition, % at 2.7 µM; 140,000 compounds, 0.99% hits; AID 793; in the data active = inhibition above about 17%;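 note: 0% = vehicle with agonist challenge and 100% = reference antagonist with challenge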
* = called active by the depositor; nt = no result given.

SMILES	Rad51 HR inh	NPY1 pot ag	NPY-Y1 antag	NPY-Y2 PAM-ag	Measles CPE	NPY-Y2 antag
Cc1cc(C)c2nc(N3CCN(C)CC3)c(C#N)cc2c1	-4	-86	52*	-48	9	26*
CCCS(=O)(=O)N1CCCC(C(=O)c2ccccc2OC)C1 (centres undefined)	20	5	-3	-3	nt	nt
N#C/C(=N\Nc1ccccc1)C(=N)N1CCOCC1	nt	10	-5	2	74*	8
Clc1ccc(Oc2nc(N3CCOCC3)nc(N3CCOCC3)n2)cc1	3	-16	0	1	34*	3
CCOC(=O)C1CCCN(C(=O)c2cc3ccccc3oc2=O)C1 (centres undefined)	-14	3	3	11	nt	nt
CNC(=S)N(CCc1c(C)[nH]c2ccc(Cl)cc12)Cc1cccs1	32	49*	-12	44*	nt	nt
C=CCc1ccccc1OCC(O)CNC(C)C (centres undefined)	-1	116*	-13	103*	18	4
COc1ccc(-c2nnc(SCc3ncc(-c4ccccc4)o3)o2)cc1	-6	-24	21*	-25	4	21*
COc1ccc(N(C)S(=O)(=O)c2cccc(C(=O)Nc3nc4ccccc4[nH]3)c2)cc1	1	-7	10	-12	nt	nt
O=C(Cn1cnc2ccc(Cl)cc2c1=O)c1cccs1	5	1	-3	2	52*	-1
O=C1OCC2=C1C(c1ccc(F)cc1)CC(=O)N2c1ccccc1 (centres undefined)	nt	0	-1	-4	nt	nt
CC1CCc2nc(N)c(C#N)c(-c3cccnc3)c2C1 (centres undefined)	-4	7	-1	16	76*	0
CCn1cc(C(C)NC(=O)Nc2ccccc2C(=O)OC)c(C)n1 (centres undefined)	2	-6	-1	-9	nt	nt
COC(=O)c1cc2ccc(OC)c(OC)c2c(=O)s1	2	-4	5	12	24*	2
CCC(=O)NC(=S)Nc1ccc(-c2nc3ccc(C)cc3s2)cc1	6	20	-6	6	11	2
Cc1ccc(/C=C/C(=O)O)cc1S(=O)(=O)N1CCCCC1	nt	9	nt	-13	nt	nt
Cc1ccc(C)c(S(=O)(=O)N2C(=S)NC(=O)C2CC(C)C)c1 (centres undefined)	22	-1	4	1	41*	1
C/C(=N\Nc1nc2ccccc2[nH]1)c1ccc2c(c1)OCCO2	nt	-25	9	-18	nt	nt
CCN(CC)CCNC(=S)Nc1ccc2nc(N3CCCC3)cc(C)c2c1	14	-24	11	-7	nt	nt
CC(=O)Nc1nc2ccc(-c3nc4ccccc4o3)cc2s1	-2	46*	-15	37*	10	-6
CCOC(=O)CSc1n[nH]c(NC(=O)c2ccccc2)n1	-2	4	0	0	53*	-1
COc1ccc(Nc2ncnc3scc(-c4ccc(OC)cc4)c23)cc1	-1	-55	21*	0	6	32*
CCCOc1ccc2ccccc2c1/C=N/n1c(C)nnc1-n1nc(C)cc1C	3	-17	29*	0	6	26*
COC(=O)c1cc(COc2ccc3oc(C)c(C(=O)OC(C)C)c3c2)c(C)o1	-3	-4	5	-6	7	4
CC(=O)c1ccccc1OC(=O)CCN1C(=O)c2ccccc2C1=O	12	-14	5	-7	nt	nt
SMILES	Rad51 HR inh	NPY1 pot ag	NPY-Y1 antag	NPY-Y2 PAM-ag	Measles CPE	NPY-Y2 antag
CN(c1cccc(Cl)c1)S(=O)(=O)c1cccc(C(=O)Nc2nc3ccccc3[nH]2)c1	14	-64	30*	-10	10	27*
COc1cc(/C=N/n2cnnc2)ccc1OCc1ccccc1	-3	-15	5	-2	40	3
CCOC(=O)C1CCN(C(=O)c2ccco2)CC1	76*	3	5	-4	7	-1
Cc1cc(C)c2c(N)c(C(=O)NCC3CCCCC3)sc2n1	7	-22	7	-7	25*	0
CCOCCCNC(=O)C(c1ccc(Cl)cc1)N1CCC2(CC1)OCCO2 (centres undefined)	-7	32*	4	36*	15	7
Cc1noc(C)c1CSc1nc2sc3c(c2c(=O)n1C)CCCC3	7	-35	13	7	96*	5
CCOC(=O)Cc1nnc(NC(=O)COc2ccc(C)cc2)s1	6	1	10	-2	6	4
Cc1ccc(Cn2ncc3c(N4CCOCC4)ncnc32)cc1	-8	8	2	-11	3	1
CCOC(=O)C(C)Sc1nc(-c2ccco2)cc(C(F)(F)F)c1C#N (centres undefined)	-8	-11	34*	20	3	20*
COc1ccc(-c2[nH]ncc2/C=C(/C#N)C(=O)NC2CCCCC2)cc1	-10	-9	5	-5	15	4
CCC(C)(C)NC(=O)C(c1ccc(C)o1)N(Cc1cccs1)C(=O)Cn1nnc2ccccc21 (centres undefined)	9	-131	70*	-36	2	50*
Cc1ccc(S(=O)(=O)Nc2ccc3c4c(cccc24)CC3)c(C)c1	1	-8	3	-4	nt	6
COC(=O)CNC(c1ccccc1)c1cc(C)ccc1NS(=O)(=O)c1ccc(C)cc1 (centres undefined)	12	-12	6	1	4	8
COC(=O)c1cc(Cl)c(NC(=O)C(C)C)cc1OC	21	-14	5	-5	nt	nt
CC(C)(CO)NS(=O)(=O)c1ccc2c(c1)oc(=O)c1cc(S(=O)(=O)NC(C)(C)CO)ccc12	-2	-17	3	12	61*	4
O=C(O)CC(NC(=O)C(c1ccccc1)c1ccccc1)c1ccc(F)cc1 (centres undefined)	nt	6	-4	-12	nt	nt
CCOc1ccc(NC(=O)CSc2nnc(-c3ccccn3)n2C)cc1	-2	0	-2	-2	55*	1
Cn1cc(CN2CCC(C(O)c3cccs3)CC2)c(-c2ccccc2F)n1 (centres undefined)	5	0	nt	-14	nt	nt
Cc1ccc(S(=O)(=O)Oc2ccc(C3C4=C(CCCC4=O)N(CCC(=O)O)C4=C3C(=O)CCC4)cc2Cl)cc1	8	-11	-3	0	4	1
c1ccc2c(c1)OCCOCCOCCOCCOc1ccccc1OCCOCCOCCO2	2	-13	14	-4	47*	5
CCN1CCN(CC(O)COc2ccc3c(c2)CCC3)CC1 (centres undefined)	10	-3	1	-12	14	0
CC(=O)c1ccc(NC(=S)N2CC(C)CC(C)C2)cc1 (centres undefined)	-10	6	-3	9	27	1
Cc1nn(C)c(C)c1CN(C)S(=O)(=O)c1ccc2ccccc2c1	11	-76	2	9	47*	-1
c1ccc2c(c1)oc1c(NCc3ccc4c(c3)OCO4)ncnc12	10	-32	6	-19	4	18*
O=C(Cc1cccs1)N(Cc1ccco1)C1(C(=O)NC2CCCC2)CCCCC1	-1	-3	61*	-5	23	26*
